High-throughput results: PubChem, The Scripps Research Institute Molecular Screening Center
The list is not random: actives were taken first. Their share in the collection is about 1.8%.
NPY1 pot ag = human NPY-Y1 potentiation or agonism, primary screen. P25929. NPY-Y1 expressing cells, potentiator/agonist activation. activation, % at 3.6 µM. actives 0.37% (n = 220,000). AID 1304; in the data active means activation above about 33%, passing the limit was not always enough;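 further: cells stimulated with NPY at EC10 then isoproterenol at EC100; 0% = low agonist plus stimulus and 100% = saturating agonist plus stimulus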
Target sequence (P25929 whole entry, looked up): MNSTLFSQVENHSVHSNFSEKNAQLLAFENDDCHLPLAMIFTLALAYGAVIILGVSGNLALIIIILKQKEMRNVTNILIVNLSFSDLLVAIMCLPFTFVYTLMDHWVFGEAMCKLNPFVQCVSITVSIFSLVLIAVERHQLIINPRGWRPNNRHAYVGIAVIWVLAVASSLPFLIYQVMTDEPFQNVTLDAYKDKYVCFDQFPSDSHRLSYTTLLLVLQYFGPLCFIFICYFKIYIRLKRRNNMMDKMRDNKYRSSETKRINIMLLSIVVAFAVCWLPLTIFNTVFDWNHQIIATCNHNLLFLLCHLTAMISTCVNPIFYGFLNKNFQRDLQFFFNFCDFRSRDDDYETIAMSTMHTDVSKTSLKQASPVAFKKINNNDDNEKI
NPY-Y2 PAM-ag = human NPY-Y2 potentiation or agonism, primary screen; cells expressing NPY-Y2, potentiator/agonist read-out; activation, % at 3.6 µM; actives 0.45% (n = 220,000); in the data active means activation above about 27%;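 further: cells stimulated with NPY near EC25 plus isoproterenol at EC100; 0% = vehicle plus submaximal agonist and 100% = vehicle plus saturating agonist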
NPY-Y1 antag = antagonists of human neuropeptide Y receptor Y1; actives 1% (n = 200,000); AID 1040; HEK293-CNG Y1 cells, membrane potential fluorescence; NPY at EC95, then isoproterenol; inhibition, % at 3.6 µM; P25929;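 active means inhibition above the campaign mean inhibition of all tested compounds plus 3 SD, cut at about 20% in these data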;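 further: 0% = DMSO wells given NPY plus isoproterenol and 100% = isoproterenol alone without NPY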
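Test system – HEK293 Y1/CNG channel cell line · Also added – NPY agonist 25 nM, then isoproterenol 1 µM plus Ro 20-1724 25 µM · Compound dosing – one concentration, 3.6 µM, in 0.4% DMSO · Schedule – compound incubation 1 h at room temperature, readout 45 min post-stimulation · Technique – fluorescence, membrane potential probe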
NPY Y2 blocker = blocks the human neuropeptide Y Y2 receptor; NPY-Y2 expressing cells, antagonist mode; inhibition, % at 2.7 µM; actives 0.99% (n = 140,000); in the data active means inhibition above about 17%;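 further: 0% = vehicle with agonist challenge and 100% = reference antagonist with challenge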
* = called active by the depositor; · = no result shown.

SMILES | NPY1 pot ag | NPY-Y2 PAM-ag | NPY-Y1 antag | NPY Y2 blocker
COc1ccc(C(c2nnnn2C2CCCC2)N2CCc3ccccc3C2)cc1OC (stereo not given) | -29 | -19 | 17 | 9
COC(=O)c1cc2c(ccn2-c2ccc(F)cc2)n1C(C)C | -9 | -2 | 35* | 21*
O=S(=O)(c1cccc(NC(=S)N2CCN(c3ccc(F)cc3)CC2)c1)C(F)F | 9 | 9 | -10 | -2
O=C(c1cnccn1)N(Cc1cccs1)C1(C(=O)NC2CCCC2)CCCCC1 | -27 | -15 | 42* | 26*
Cc1ccc(C(=O)c2cc([N+](=O)[O-])ccc2N2CCCCC2)c(C)c1 | -28 | -20 | 30* | 22*
CC(=O)Nc1ccc(S(=O)(=O)NC2=C(N3CCN(Cc4ccccc4)CC3)C(=O)c3ccccc3C2=O)cc1 | 5 | 4 | -12 | -7
COc1cc2c(cc1OC)CN(c1nc(CN3CCCCC3)nc3sc4c(c13)CCCC4)CC2 | -69 | -15 | 23* | 20*
Cc1ccc(CN2CCN(C3CCOCC3)CC2CCO)cc1 (stereo not given) | 9 | 3 | 3 | ·
CCCCNC(=O)c1onc(CSc2ccccc2CC)c1C(=O)O | -22 | -51 | 21* | 14
CCCCN(CCCC)CC(O)COc1ccccc1Br (stereo not given) | -25 | -3 | 40* | 26*
CCc1ccc(OCC(=O)NC(NC(=S)Nc2ccccc2C)C(Cl)(Cl)Cl)cc1 (stereo not given) | -1 | 3 | 21* | 19*
Cc1ccc(N2C(N)=C(C#N)C(c3cc(CN4CCOCC4)cs3)C3=C2CC(C)(C)CC3=O)cc1 (stereo not given) | 21 | 7 | 2 | ·
Cc1ccccc1C(=O)c1c[nH]c(C(=O)N=CN(C)C)c1 | -7 | -9 | 3 | ·
C=CCc1ccccc1OCC(O)CNC(C)C (stereo not given) | 116* | 103* | -13 | 4
NNC(=O)c1sccc1OCc1cccc(C(F)(F)F)c1 | -33 | -18 | 6 | ·
CCn1c(N)[n+](CC(=O)Nc2ccc(SC(F)F)cc2)c2ccccc21 | 3 | 11 | · | ·
COc1ccccc1OCc1nc(C#N)c(N2CCCC2)o1 | -11 | 5 | 5 | ·
COc1cccc(NC(=O)CN(C)C(=O)COc2ccc3ccccc3c2)c1 | -19 | -7 | 16 | 10
COc1cccc2c1C(=O)C=C(C)C2=O | 51* | 34* | 5 | 0
CC(C)CN(CC(C)C)CC(O)COc1ccccc1Br (stereo not given) | -22 | -8 | 14 | 12
COc1ccc(C2=Nn3c(nnc3C3CCCCC3)SC2)cc1OC | -68 | -22 | 27* | 58*
CCCC(NCC(O)COc1ccc(-c2ccccc2)cc1)c1ccccc1 (stereo not given) | -19 | -18 | 2 | ·
O=C(Cc1cccs1)N(Cc1cccs1)C1(C(=O)NC2CCCCC2)CCCCC1 | -25 | -8 | 52* | 37*
O=C1OC(c2ccccc2)/C(=C(/O)c2ccccc2)C1=O (stereo not given) | 103* | 62* | 0 | 5
C#CCN(C(=O)CC1C(=O)NCCN1C/C=C/c1ccccc1)C1CCCCC1 (stereo not given) | -6 | 5 | -2 | ·
SMILES | NPY1 pot ag | NPY-Y2 PAM-ag | NPY-Y1 antag | NPY Y2 blocker
COc1ccc2c(c1)sc(N)[n+]2Cc1cc(C)cc2cccnc12 | -58 | -5 | 49* | 48*
CCN(CC)S(=O)(=O)c1ccc2[nH]cc(C(=O)NCCN3CCCCC3C)c(=O)c2c1 (stereo not given) | -1 | -2 | 6 | -3
COCC(C)NC(=S)Nc1ccccc1[N+](=O)[O-] (stereo not given) | -2 | 3 | -4 | ·
OC(CNCCNc1ncccc1C(F)(F)F)COc1ccc(F)cc1 (stereo not given) | 86* | 61* | · | ·
O=C(COc1ccc([N+](=O)[O-])cc1)Nc1ccccc1N1CCCC1 | -20 | -11 | 12 | ·
C/C(N)=C(/C#N)C(=O)CSc1nc2scc(-c3ccccc3)c2c(=O)n1C | -2 | -15 | -4 | ·
CC1CCN(c2nc(-c3ccncc3)nc3ccccc23)CC1 | -58 | -41 | 31* | 30*
CCNc1nc(NC(C)(C)C)nc(N2CCCCC2)n1 | 50* | 30* | -3 | ·
CCOC(=O)c1ccc(-c2ccc(/C=C(\C#N)C(=O)NCc3cccs3)o2)cc1 | 5 | 6 | 1 | 17*
CSCCC(NC(=O)COc1ccccc1)C(=O)O (stereo not given) | -3 | 8 | -4 | ·
CCC(CC)NCC(O)COc1ccc(Br)cc1 (stereo not given) | -13 | 1 | 3 | ·
OCc1cc(C(O)CNCCCCCCOCCCCc2ccccc2)ccc1O (stereo not given) | 78* | 86* | -11 | ·
COc1ccc(-c2cc(C(F)F)n3ncc(C(=O)NCC4CCCO4)c3n2)cc1 (stereo not given) | -33 | -24 | 29* | 29*
Cn1c(N)c(C(=O)COC(=O)CCCc2c[nH]c3ccccc23)c(=O)n(C)c1=O | -45 | -29 | 30* | 20*
C#CCOC(=O)Nc1cc(C)n(-c2ccccc2)n1 | -4 | 4 | · | ·
Cc1cccc(Nc2nnc(-c3ccc(C(=O)N4C[C@H]5C[C@H](C4)c4cccc(=O)n4C5)cc3)c3ccccc23)c1 | -4 | -22 | 3 | 2
Cc1cc(C(=O)NCC(=O)OCC(=O)N(C(C)C)C(C)C)ccc1[N+](=O)[O-] | 15 | -1 | 3 | 2
O=C(N/N=C/C=C/c1ccc(Br)cc1)C(O)c1ccccc1 (stereo not given) | -12 | 1 | -3 | 1
Cc1cc(C[n+]2cc(Cl)ccc2N)c2ncccc2c1 | 9 | -21 | · | ·
CCOC(=O)c1c(C)oc2cc(Cl)c(O)c(CN(C)C)c12 | -29 | -20 | · | ·
Cc1nnsc1S(=O)(=O)Cc1ccccc1C(F)(F)F | 13 | 13 | 1 | ·
COc1cccc(C2=NOC(C(=O)NCc3ccco3)C2)c1 (stereo not given) | -13 | -10 | 11 | 3
Cc1ccc2nc(NC(=O)c3cc(-c4ccco4)nc4ccccc34)sc2c1 | -146 | -121 | 54* | 56*
CC1CCC(C(C)C)C(OC(=O)Cn2c(-c3ccccc3)[n+](C)c3ccccc32)C1 (stereo not given) | -129 | -37 | 112* | 80*
CC(C)CNC(=S)Nc1ccc(Oc2ccccc2)cc1 | 34 | 18 | -11 | -2
SMILES | NPY1 pot ag | NPY-Y2 PAM-ag | NPY-Y1 antag | NPY Y2 blocker
COC(=O)C/C=C/[C@@H](C)[C@@H](/C=N/OC[C@H]1O[C@H](c2ccccc2)C=C[C@@H]1Oc1ccc(OC)cc1)OC | -39 | 2 | 25* | 19*
O=C(c1ccccn1)N1N=C2/C(=C/c3ccc(F)cc3)CCCC2C1c1ccc(F)cc1 (stereo not given) | 11 | 3 | 1 | 3
COc1ccc(NC(=O)COC(=O)c2c3c(nc4ccccc24)CCCC3)cc1Cl | -55 | -11 | 24* | 19*
C=CCc1ccccc1OCC(O)CN1CCN(CCN2C(=O)c3cccc4cccc(c34)C2=O)CC1 (stereo not given) | 54* | 45* | -6 | 3
COc1ccccc1N=Nc1nc(-c2ccccc2)c(-c2ccccc2)[nH]1 | 26 | 22 | -7 | -3
CC(=O)Nc1ccc(S(=O)(=O)NC2CCS(=O)(=O)C2)cc1Cl (stereo not given) | -13 | -14 | · | ·
O=C(Nc1cc(Cl)cc(Cl)c1)c1ccc(Cn2c(=O)[nH]c3ccsc3c2=O)cc1 | 46* | 21 | -7 | -14
COc1ccc(/C=N/Nc2nc(N3CCCC3)nc(N3CCCC3)n2)cc1 | -5 | -4 | 8 | -2
Cc1ccc(Nc2nc(N3CCOCC3)c3ccccc3n2)cc1 | -38 | -53 | 23* | 8
